Assay results from ChEMBL document CHEMBL1148483, “Potent nonclassical nucleoside antiviral drugs based on the N,N-diarylformamidine concept” (J Med Chem, 2004).
“And” between values parts separate entries of the source, which are not always exact repeats. Equal values may be shown once.

How the values were obtained:
[1] = Partition coefficient (logP); assay type: physicochemical; conditions: octanol/water
[2] = Half life is the time required for hydrolysis of compound to 3TC in HBV medium at 37 degree celsius; assay type: ADME
Procedure, shortened: (§1)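 Compound in DMSO diluted 1:100 into medium, final concentration around 5×10^-4 M, and held at 37 °C. Media: PBS (0.01 M, pH 7.4), HepG2.2.15 culture medium, or MT-4 medium (RPMI 1640 + 10% FCS). Samples taken over time and quenched in ice-cold methanol. Conversion to 3TC followed by HPLC at 317 nm. t1/2 is the time to 50% hydrolysis.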

[3] = Half life is the time required for hydrolysis of compound to 3TC in HepG 2.2.15 lysate medium at 37 degree celsius; assay type: ADME, HepG2 2.2.15; conditions: human, HepG 2.2.15 cell lysate
Procedure, shortened: (§2)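 Cell lysates prepared from PBS-washed HepG2.2.15 or MT-4 cells, about 10×10^6 cells/mL, in Tris-HCl 50 mM, NaCl 150 mM, EDTA 0.1 mM, 0.5% NP40 and protease inhibitors. Lysis 10 min on ice, then centrifuged; supernatant used. Compound added from DMSO to a final concentration around 5×10^-4 M, 37 °C. Timed samples quenched in cold methanol, HPLC at 317 nm. t1/2 is the time to 50% conversion to 3TC.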

[4] = Half life is the time required for hydrolysis of compound to 3TC in PBS medium at 37 degree celsius; assay type: ADME; procedure, shortened: as §1
MT4 [5] = assay: Effective concentration to inhibit HIV-1 IIIB cytopathicity in MT-4 cells was determined in vitro; assay type: functional, cell-based; conditions: Homo sapiens
Procedure, shortened: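 HIV-1 IIIB-infected MT-4 cells (RPMI 1640, 10% FCS); inhibition of virus-induced cytopathicity read 5 days post-infection; EC50 = concentration inhibiting cytopathicity by 50%.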

MT4 [6] = assay: Concentration required to cause death of MT-4 cells was determined in vitro; assay type: functional; conditions: Homo sapiens
Procedure, shortened: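 Uninfected (mock-infected) MT-4 cells grown in RPMI 1640 + 10% heat-inactivated FCS, 2 mM L-glutamine, gentamicin; viability measured at day 5 at 37 °C, 5% CO2; CC50 = concentration causing 50% death of uninfected cells.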

PBMC [7] = assay: Concentration required to cause death of PBMC cells was determined in vitro; assay type: functional; conditions: Homo sapiens
Procedure, shortened: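 Healthy-donor PBMCs activated 3 days with PHA-P (1 μg/mL) and rhIL-2 (5 IU/mL), 100 000 cells/well in RPMI 1640/10% FCS + 20 IU/mL rhIL-2; drug-induced cytotoxicity judged by microscopic observation; CC50 = concentration causing 50% death of uninfected cells.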

PBMC [8] = assay: Effective concentration to inhibit HIV-1 LAI cytopathicity in PBMC cells was determined in vitro; assay type: functional, cell-based; conditions: Homo sapiens
Procedure, shortened: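 PHA-P/rhIL-2-activated PBMCs (100 000/well) pretreated 30 min with compound, then infected with 75 TCID50 HIV-1/LAI; supernatant RT activity measured at day 7; triplicates, mean ± SD; EC50 from percent of untreated controls, 50% inhibition of replication.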

MT4 [9] = assay: Selectivity index is the ratio of CC50 to EC50 values; assay type: functional
Procedure, shortened: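 Selectivity index = CC50/EC50 for uninfected versus HIV-1-infected MT-4 cells or PBMCs.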

[10] = Half life is the time required for hydrolysis of compound to 3TC in HIV medium at 37 degree celsius; assay type: ADME; procedure, shortened: as §1
[11] = Half life is the time required for hydrolysis of compound to 3TC in MT-4 lysate medium at 37 degree celsius; assay type: ADME; conditions: human, MT-4 cell lysate; procedure, shortened: as §2
HepG2 = assay: Effective concentration to inhibit hepatitis B virus DNA formation in HepG2.2.15 cells was determined in vitro; conditions: Homo sapiens

SMILES | logP [1] | half-life [2] | half-life [3] | half-life [4] | EC50 (MT4 [5]) | CC50 (MT4 [6]) | CC50 (PBMC [7]) | EC50 (PBMC [8]) | SI (MT4 [9]) | half-life [10] | half-life [11] | EC50 (HepG2)
CN(C)/C=N/c1ccn(C2CSC(CO)O2)c(=O)n1 (stereo not drawn) | 1.02 | 2 h | 3 h | 3.5 h | 570 nM | > 440000 nM | > 10000 nM | 23.7 nM | >772 and >422 | 2.5 h | 4.5 h | 10 nM
Nc1ccn([C@H]2CC[C@@H](CO)O2)c(=O)n1 [ZALCITABINE] | -0.58 | – | – | – | 1040 nM | 141000 nM | – | – | 135 | – | – | –
O=c1nc(/N=C/N2CCOCC2)ccn1C1CSC(CO)O1 (stereo not drawn) | 0.62 | 1 h | 2.5 h | 2.5 h | 400 nM | > 265000 nM | > 10000 nM | 6.2 nM | – | 1.5 h | 3.5 h | 50 nM
Nc1ccn([C@@H]2CS[C@H](CO)O2)c(=O)n1 [LAMIVUDINE] | 0.06 | – | – | – | 500 nM | > 44000 nM | > 10000 nM | 11.6 nM | – | – | – | 200 nM
